Bioassay records (PubChem)
5HT1a antag = 5-HT1a (human) receptor antagonism; CHO 5-HT1a Ga15 NFAT-bla reporter, antagonist mode; inhibition, % at 10 µM; 62,000 compounds, 0.68% hits;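 active = inhibition above the mean of all tested compounds plus 3 SD, cut at about 43% in these data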;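 also: receptor stimulated by 5-CT agonist at 100 nM near EC80; beta-lactamase reporter measured by ratiometric fluorescence of a cleavable substrate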
Target sequence (P08908 whole entry, looked up): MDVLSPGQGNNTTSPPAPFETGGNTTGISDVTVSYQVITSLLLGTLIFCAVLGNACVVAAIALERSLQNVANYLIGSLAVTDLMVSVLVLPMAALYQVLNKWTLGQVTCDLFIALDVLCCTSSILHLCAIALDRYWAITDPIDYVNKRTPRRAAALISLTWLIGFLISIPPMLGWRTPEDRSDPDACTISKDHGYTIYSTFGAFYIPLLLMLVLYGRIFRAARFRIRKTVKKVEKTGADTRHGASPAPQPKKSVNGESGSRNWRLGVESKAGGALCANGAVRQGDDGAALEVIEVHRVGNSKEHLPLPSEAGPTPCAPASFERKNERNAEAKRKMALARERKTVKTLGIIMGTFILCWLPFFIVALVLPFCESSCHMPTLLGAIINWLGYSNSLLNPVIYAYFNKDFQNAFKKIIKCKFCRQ
S1P1 ag-PAM = agonists and agonism potentiators of human S1P1 receptor. S1P1 CRE-bla cells, forskolin, beta-lactamase FRET, potentiator mode; S1P1 agonist co-added at EC20, 2 nM; 100% = saturating reference agonist, 0% = basal. activation, % at 9.5 µM. 56,000 compounds, 0.57% hits. AID 449;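 active = activation above a cutoff set at the mean activation of all tested compounds plus 3 SD, cut at about 54% in these data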;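 also: forskolin at 4 µM as EC80 and the EC20 agonist is SEW2871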
S1P3 ag = activates the human S1P3 receptor | activation, % at 4.5 µM | S1P3 NFAT-BLA reporter cells, agonism, FRET ratio; relative to 1 µM S1P, basal subtracted | 60,000 compounds, 0.1% hits;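 active = activation above the screen-wide mean plus 3 SD, cut at about 4.5% in these data, passing the limit was not always enough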
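Measure – % activation relative to 1 µM S1P (100%), per plate · System – stable CHO line with human S1P3, Gα16, NFAT-BLA reporter · Timing – cells plated overnight, compound 4 h 37 °C, substrate 2 h RT · Technique – fluorescent BLA substrate, ex 405 nm, em 460/535 nm ratio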
HTR1E antagonist = antagonists of human 5-HT1E serotonin receptor; P28566; CHO 5-HT1E Ga15 NFAT-bla reporter, FRET, antagonist; 65,000 compounds, 0.99% hits; AID 571; inhibition, % at 6 µM;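 active = inhibition above a set limit, the mean inhibition across every tested compound plus 3 SD, cut at about 29% in these data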;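 also: signal is the 460 over 535 nm emission ratio of beta-lactamase substrate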
5HT1E ag = agonists of human 5-HT1E serotonin receptor; CHO 5-HT1E Ga15 NFAT-bla reporter, FRET; 0% DMSO wells, 100% control agonist wells; activation, % at 6 µM; 65,000 compounds, 0.69% hits; AID 574;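 active = activation above a set limit, the screen-wide mean activation plus 3 SD, cut at about 8.5% in these data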
5HT1a ag = activates the human 5-HT1a serotonin receptor | CHO 5-HT1a Ga15 NFAT-bla reporter, FRET ratio; 0% basal, 100% maximal reference agonist | AID 567 | 65,000 compounds, 0.56% hits | activation, % at 10 µM | P08908;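 active = activation above the screen-wide mean activation plus 3 SD, cut at about 19% in these data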
Large screens that a line does not name were inactive. Rows were chosen to be rich in hits. Some 2.9% of all compounds tested hit in one or more screens of this group.

Cc1cc(C)c(N2CCN(S(=O)(=O)N3CCCCCC3)CC2)c(C)c1	none
Cc1cc(=O)oc(C)c1C(=O)NCCCN1CCN(c2ccccc2F)CC1	5HT1a antag 77, 5HT1E ag 28 (no result: S1P1 ag-PAM, S1P3 ag)
Cc1ccc(OCCn2c(C)c(/C=N/n3cnnc3)c3ccccc32)cc1	HTR1E antagonist 44
CCC(=O)Nc1ccc(NC(=O)c2cc3ccccc3o2)cc1	none
c1ccc2c(c1)CCN2CCN1CCc2ccccc21	none
CN1CCN(Cc2cc(COCc3ccccc3)c3cccnc3c2O)CC1	HTR1E antagonist 48
COCCn1c(=O)[nH]c2cc(C(=O)NCCN3CCN(c4cccc(Cl)c4)CC3)ccc2c1=O	5HT1a ag 28 (no result: S1P1 ag-PAM, S1P3 ag)
O=C1CC(N2CCN(S(=O)(=O)c3cccc(C(F)(F)F)c3)CC2)C(=O)N1Cc1ccccc1 (configuration not stated)	none
O=C(CN(C(=O)CSc1nnc(COc2ccccc2)o1)c1ccc(F)cc1)NC1CCCC1	5HT1a ag 40
Cc1sc2ncnc(SCc3ccco3)c2c1C	none
CCOc1ccc(CCNC(=O)CN2CCN(Cc3ccccc3C)C2=O)cc1OCC	5HT1a ag 47
CCOC(=O)N1CCC(Nc2c(NCCCN(CC)c3cccc(C)c3)c(=O)c2=O)CC1	5HT1E ag 22
O=C(NCC1CCCO1)c1nnc(Cc2ccc(F)cc2)o1 (configuration not stated)	none
CCOC(=O)c1sc(NC(=O)c2ccc(S(=O)(=O)N3CCOCC3)cc2)cc1C	none
COc1ccc(-c2nc(CN3CCC(C(=O)N4CCc5ccccc54)CC3)c(C)o2)cc1OC	none
COC(=O)c1ccc(OCC(=O)Nc2nn(-c3ccccc3)nc2C(N)=O)cc1	none
CN(C)Cc1cc(CCNC(=O)c2ccc(Cl)cc2)ccc1O	5HT1E ag 14
CCOC(=O)Cc1csc(NC(=O)c2ccc(Br)s2)n1	S1P1 ag-PAM 65.5
CCN(C1CCCCC1)S(=O)(=O)c1ccc(S(=O)(=O)NCc2ccncc2)cc1	S1P1 ag-PAM 88
CCNc1ccc(C(=O)OCC)cc1NC(=O)c1cccc(N(C)C)c1	HTR1E antagonist 45 (no result: S1P1 ag-PAM, S1P3 ag)
CCOC(=O)c1[nH]c2c(c1C)C(=O)CC(c1ccc(OCC)c(OC)c1)C2 (configuration not stated)	none (no result: S1P1 ag-PAM, S1P3 ag)
CCOC(=O)C1=C(N)n2c(s/c(=C\c3cccnc3)c2=O)=C(C#N)C1c1cccnc1 (configuration not stated)	5HT1E ag 19
CSc1nsc(SC)c1NC(=O)OCC1CCCO1 (configuration not stated)	none
CC(=O)N1CCC(N(CCCOC(C)C)C(=O)Nc2ccc(Cl)cc2)CC1	none
CCOC(=O)c1c(C(F)(F)C(F)(F)C(F)(F)C(F)(F)F)n[nH]c1C	none (no result: 5HT1a antag)
COc1cccc2sc(Nc3nc(-c4ccccn4)cs3)nc12	5HT1a antag 66, S1P1 ag-PAM 72, HTR1E antagonist 69
O=C(NC1CCCCC1)C(c1cccs1)N(Cc1cccs1)C(=O)c1ccco1 (configuration not stated)	5HT1a antag 50
C=C(C)c1nc(N)nc(N)n1	5HT1a ag 32
CC(C)(C)NS(=O)(=O)c1cccc(S(=O)(=O)c2cccc(S(=O)(=O)NC(C)(C)C)c2)c1	none
COc1ccc(-c2coc3cc(O)cc(O)c3c2=O)cc1	none (no result: 5HT1a antag)
CCOC(=O)c1cc2c(ccn2C)n1Cc1ccccc1C	5HT1a antag 44
CC(C)CC(c1nnnn1CC1CCCO1)N1CCN(c2nc3ccccc3s2)CC1 (configuration not stated)	none
COc1ccc(N2CCN(c3nc(NCCc4ccc(OC)c(OC)c4)nc(OC)n3)CC2)cc1	5HT1a antag 46
O=C(NCc1ccccc1)N1CCN(c2ccc(Cl)c(Cl)c2)CC1	S1P1 ag-PAM 100
C=C(C)C1Cc2nc(N)nc(C)c2C1 (configuration not stated)	none
Fc1cc(Br)ccc1Nc1nc2ccccc2n2nnnc12	5HT1E ag 15
c1ccc(Cn2c(-c3ccco3)nc3nc4ccccc4nc32)cc1	none
COc1ccc(C2C=C(c3ccc(Br)s3)Nc3ncnn32)cc1OC (configuration not stated)	HTR1E antagonist 34
O=C(NCCOC(=O)c1ccncc1)c1ccccc1	none
O=C(Cn1c(NCCCO)nc2ccccc21)c1cccs1	none
N#Cc1c(N)nc(-c2ccccc2)nc1-c1ccccc1	HTR1E antagonist 30
COc1cccc(C2C=C(c3ccc(OC)cc3OC)Nc3nnnn32)c1 (configuration not stated)	none
O=C(CNCCC1=CCCCC1)Nc1ccccc1N1CCCCC1	none
Cc1cccc(-n2c(SCC(=O)Nc3nnc(C)s3)nnc2-c2ccoc2C)c1	none
C/C=C(\C)CN1CCN(c2ccccc2F)CC1	none (no result: S1P1 ag-PAM)
Oc1ccc(CNc2ccccc2)c2cccnc12	none
Cc1sc2ncn(CC(=O)OC(C)C(=O)NC(C)(C)C)c(=O)c2c1C (configuration not stated)	5HT1a ag 98 (no result: S1P1 ag-PAM, S1P3 ag)
Oc1c(CN2CCOCC2)cc(COCc2ccccc2)c2cccnc12	HTR1E antagonist 43
Nc1ccc(N2CCOCC2)c(Cl)c1	S1P1 ag-PAM 93
Cc1oc(-c2ccc(Cl)cc2)nc1CN1CCC(C(=O)NCCCN2CCOCC2)CC1	none
CCCCNC(=O)c1c(N)n(/N=C/c2ccccn2)c2nc3ccccc3nc12	none (no result: S1P1 ag-PAM, S1P3 ag)
CCCCN(CC)CCCNC(=O)c1cc2c(=O)n(C)c3ccccc3c2n1C	5HT1E ag 17
COc1ccccc1C(=O)Nc1ccc(C(=O)O)cc1	5HT1a ag 74
CCOc1cc(-c2nnc(-c3ccco3)o2)cc(OCC)c1OCC	none
COCCOC(=O)c1c(C)nc(SCC(=O)Nc2ccc(OC)cc2)c(C#N)c1-c1ccco1	HTR1E antagonist 34 (no result: 5HT1a antag)
CC(=O)NC(CCS(C)(=O)=O)C(=O)Nc1cc(Cl)ccc1Cl (configuration not stated)	5HT1a ag 120
Brc1cccc(-c2nnc(SCc3nc4ccccc4[nH]3)o2)c1	HTR1E antagonist 29
COC(=O)c1cc(CSc2nnc(NC3CCCCC3)s2)oc1C	none
c1ccc(CN2CCN(c3ncccn3)CC2)nc1	none
CCN(CC)CCCCOc1ccccc1OC	5HT1E ag 10
Cc1csc(NC(=O)C(Cc2ccccc2)n2cccc2)n1 (configuration not stated)	S1P1 ag-PAM 81
